Assay results from different studies.
Each line is one published result; the experiments were not run side by side.
Observed: cell growth or viability

| Structure (SMILES) | cell line | technique | time | IC50 |
| --- | --- | --- | --- | --- |
| CC(=O)O[C@H]1C(=O)[C@@]2(C)[C@H]([C@H](OC(=O)c3ccccc3)[C@]3(O)C[C@H](OC(=O)[C@H](O)[C@@H](NC(=O)c4ccccc4)c4ccccc4)C(C)=C1C3(C)C)[C@]1(OC(C)=O)CO[C@@H]1C[C@@H]2O | MDA-MB-231 | MTT | – | 1.38 µM |
| COc1cc(C)cc2oc(-c3cccc(Br)c3)cc(=O)c12 | HS27 | MTT | 24 h | 104 µM |
| CCOc1cc(-c2nc3ccc(C)cc3[nH]2)ccc1O | MDA-MB-231 | MTT | 48 h | > 100 µM |
| COc1cc(C)c(-c2c(C)cc(OC)c3c(=O)cc(-c4ccccc4)oc23)c2oc(-c3ccccc3)cc(=O)c12 | HS27 | MTT | 24 h | > 200 µM |
| O=[N+]([O-])c1ccc(-c2nc3ccccc3n2Cc2ccccc2)cc1 | MDA-MB-231 | MTT | – | 8.32 µM |
| COc1cccc2c1C(=O)c1c(O)c3c(c(O)c1C2=O)C[C@@](O)(C(=O)CO)C[C@@H]3O[C@H]1C[C@H](N)[C@H](O)[C@H](C)O1 | LLC-PK11 | neutral red | 48 h | 0.98 µg/mL |
| COc1cc(OC)c2c(=O)cc(-c3ccc(C(F)(F)F)cc3)oc2c1-c1c(OC)cc(OC)c2c(=O)cc(-c3ccc(C(F)(F)F)cc3)oc12 | HS27 | MTT | 24 h | > 200 µM |
| C#Cc1cccc(Nc2ncnc3cc(OCCOC)c(OCCOC)cc23)c1 | A-375 | MTT | – | 4.14 µM |
| Oc1ccc(Nc2nc(-c3ccc(Cl)cc3)cs2)cc1 | FF2441 | MTS | 48 h | > 100 µM |
| Cc1ccc2nc(-c3c4ccccc4cc4ccccc34)[nH]c2c1 | MDA-MB-231 | MTT | 48 h | 36.8 µM |
| COc1cc(C)cc2oc(-c3ccccc3)cc(=O)c12 | HS27 | MTT | 24 h | > 200 µM |
| Clc1ccnc2c1ccc1c(Cl)ccnc12 | BEL-7404 | MTT | 48 h | > 50 µM |
| C/C=C(/C)C(=O)OC[C@H]1[C@@H](Cc2ccc(C(F)(F)F)cc2)CO[C@@H]1c1ccc(OC)c(OC)c1 | rat VSMC | resazurin | 48 h | 20.1 µM |
| Cc1ccc2nc(-c3ccc([N+](=O)[O-])cc3)[nH]c2c1 | MDA-MB-231 | MTT | 48 h | 17.6 µM |
| Nc1ncc(-c2cnn(C3CCNCC3)c2)cc1-c1nnc(CC2CC2)o1 | CMK | trypan blue | 72 h | 0.653 µM |
| COc1cc(OC)c2c(=O)cc(-c3cccc(Br)c3)oc2c1 | HS27 | MTT | 24 h | 128 µM |
| Oc1c(I)cc(I)c2cccnc12 | BEL-7404 | MTT | 48 h | > 100 µM |
| COC(=O)CN=c1scc(-c2ccccc2)n1-c1ccccc1C | Panc 04.03 | MTT | 72 h | > 100 µM |
| Cc1ccc2nc(-c3ccc(F)cc3)n(Cc3ccccc3)c2c1 | MDA-MB-231 | MTT | – | 28.5 µM |

| Structure (SMILES) | cell line | technique | time | IC50 |
| --- | --- | --- | --- | --- |
| CC(=O)c1cccc(N=Nc2c(C(=O)O)cc(O)c(O)c2O)c1 | A-375 | MTT | – | 11.9 µM |
| COc1ccc(C[C@H]2CO[C@H](c3ccc(OC)c(OC)c3)[C@H]2COC(=O)C=C(C)C)cc1OC | rat VSMC | resazurin | 48 h | 34.3 µM |
| COc1cc(C)c(-c2c(C)cc(OC)c3c(=O)cc(-c4ccc(N(C)C)cc4)oc23)c2oc(-c3ccc(N(C)C)cc3)cc(=O)c12 | HS27 | MTT | – | 180 µM |
| Clc1ccc(-c2nc3ccccc3n2Cc2ccccc2)cc1Cl | MDA-MB-231 | MTT | – | 52.5 µM |
| Oc1c(I)cc(Cl)c2cccnc12 | BEL-7404 | MTT | 48 h | 65.1 µM |
| COc1ccc([C@H]2OC[C@H](Cc3ccc(C(C)(C)C)cc3)[C@@H]2CO)cc1OC | rat VSMC | resazurin | 48 h | 5 µM |
| c1cnc2c(c1)ccc1cccnc12 | BEL-7404 | MTT | 48 h | > 50 µM |
| COC(=O)CN=c1scc(-c2ccccc2)n1-c1ccc(OC)cc1 | SiHa | MTT | 72 h | 2.32 µM |
| COc1cc(C)cc2oc(-c3ccccc3Br)cc(=O)c12 | HS27 | MTT | – | 130 µM |
| COc1ccc(C(=O)O[C@@H]2CN3Cc4c(cc5c(c4OC)OCO5)[C@@]24C=C[C@H](OC)C[C@@H]34)cc1OC | MRC5 | WST-1 | – | 6.1 µM |
| COC(=O)CN=c1scc(-c2ccccc2)n1-c1ccccc1OC | Panc 04.03 | MTT | 72 h | 52.2 µM |
| c1ccc2c(-c3nc4ccccc4[nH]3)c3ccccc3cc2c1 | MDA-MB-231 | MTT | 48 h | 8.4 µM |
| Nc1ccn([C@@H]2O[C@H](CO)[C@@H](O)C2(F)F)c(=O)n1 | Panc 04.03 | MTT | 72 h | 0.19 µM |
| CCCCC[C@H](O)CC(=O)CCc1ccc(O)c(OC)c1 | MRC5 | SRB | – | 303 µM |
| COC(=O)CN=c1scc(-c2ccccc2)n1-c1ccc(C)cc1 | SiHa | MTT | 72 h | 6.17 µM |
| COc1ccnc(-c2cc(OC)ccn2)c1 | BEL-7404 | MTT | 48 h | > 50 µM |
| COc1cc(OC)c2c(=O)cc(-c3ccc(N(C)C)cc3)oc2c1-c1c(OC)cc(OC)c2c(=O)cc(-c3ccc(N(C)C)cc3)oc12 | HS27 | MTT | 24 h | > 200 µM |
| COC(=O)CN=c1scc(-c2ccccc2)n1-c1ccccc1[N+](=O)[O-] | Panc 04.03 | MTT | 72 h | 22.1 µM |
